Test results from ChEMBL document CHEMBL3808334, “Synthesis and in vitro evaluation of novel triazine analogues as anticancer agents and their interaction studies with bovine serum albumin” (Eur J Med Chem, 2016).

Legend:
Format in all cases: functional
NCI/ADR-RES = experiment: Growth inhibition of human NCI/ADR-RES cells assessed as cell growth at 10^-8 M incubated for 48 hrs by sulforhodamine B assay; details: read-out: Activity
NCI-H23 = experiment: Growth inhibition of human NCI-H23 cells assessed as cell growth at 10^-5 M incubated for 48 hrs by sulforhodamine B assay; details: NCI-H23, 48 h, read-out: Activity
[1] = Growth inhibition of human HCT116 cells incubated for 48 hrs by sulforhodamine B assay; details: HCT-116, 48 h
Outline: (§1)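 Cells seeded at 5,000–40,000/well according to doubling time and preincubated 24 h at 37 °C, 5% CO2. Time-zero plates were TCA-fixed. DMSO concentrate was diluted in medium with 50 µg/ml gentamicin to give five concentrations (10-fold or ½ log steps), then exposed 48 h. Cells were TCA-fixed, stained with 0.4% SRB and read at 515 nm. Percent growth was taken against time-zero and control; GI50, TGI and LC50 derived.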

[2] = Growth inhibition of human SNB19 cells assessed as cell growth at 10 uM incubated for 48 hrs by sulforhodamine B assay; details: SNB-19, 48 h, read-out: Activity
[3] = Growth inhibition of human SW620 cells assessed as cell growth at 10^-7 M incubated for 48 hrs by sulforhodamine B assay; details: SW-620, 48 h, read-out: Activity
ACHN = experiment: Growth inhibition of human ACHN cells assessed as cell growth at 10^-4 M incubated for 48 hrs by sulforhodamine B assay; details: read-out: Activity
Outline: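 Five-dose assay: five concentrations from 10-fold or ½-log serial dilutions. Cells are plated at 5,000–40,000 per well according to doubling time, grown 24 h, then exposed 48 h at 37 °C, 5% CO₂. Fixed with cold 50% TCA (final addition) for 60 min at 4 °C and stained with 0.4% SRB in 1% acetic acid. Bound dye is solubilized in 10 mM Tris base and read at 515 nm. GI₅₀ is where [(Ti−Tz)/(C−Tz)]×100 = 50, with a time-zero plate as Tz.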

KM12 = experiment: Growth inhibition of human KM12 cells incubated for 48 hrs by sulforhodamine B assay; details: KM12, 48 h
Outline: (§2)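 Cells were plated at 5,000–40,000 per well according to doubling time and preincubated 24 h at 37 °C in 5% CO2; time-zero plates were then TCA-fixed. Five concentrations (10-fold or ½-log dilutions, DMSO stock) were incubated 48 h. Cells were TCA-fixed, stained with 0.4% SRB and read at 515 nm. GI50 was taken where [(Ti−Tz)/(C−Tz)]×100 = 50.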

CCRF-CEM = experiment: Growth inhibition of human CCRF-CEM cells assessed as cell growth at 10^-4 M incubated for 48 hrs by sulforhodamine B assay; details: read-out: Activity
Outline: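 Leukemia line in the five-dose format: five concentrations from 10-fold or ½-log serial dilutions. Plated at 5,000–40,000 cells per well, preincubated 24 h, then compound added for 48 h at 37 °C, 5% CO₂. Sulforhodamine B absorbance read at 515 nm. Growth is computed against time-zero (Tz) and control (C) readings; GI₅₀ is where [(Ti−Tz)/(C−Tz)]×100 = 50.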

MDA-MB-468 = experiment: Growth inhibition of human MDA-MB-468 cells assessed as cell growth at 10^-4 M incubated for 48 hrs by sulforhodamine B assay; details: MDA-MB-468, 48 h, read-out: Activity
[4] = Growth inhibition of human LOXIMVI cells assessed as cell growth at 10^-5 M incubated for 48 hrs by sulforhodamine B assay; details: LOX IMVI, read-out: Activity
K562 = experiment: Growth inhibition of human K562 cells assessed as cell growth at 10^-7 M incubated for 48 hrs by sulforhodamine B assay; details: K562, 48 h, read-out: Activity
MDA-MB-231 = experiment: Growth inhibition of human MDA-MB-231 cells assessed as cell growth at 10 uM incubated for 48 hrs by sulforhodamine B assay; details: MDA-MB-231, 48 h, read-out: Activity
[5] = Growth inhibition of human MOLT4 cells assessed as cell growth at 10^-5 M incubated for 48 hrs by sulforhodamine B assay; details: MOLT-4, 48 h, read-out: Activity
NCI-H460 = experiment: Growth inhibition of human NCI-H460 cells assessed as cell growth at 10^-8 M incubated for 48 hrs by sulforhodamine B assay; details: NCI-H460, 48 h, read-out: Activity
[6] = Growth inhibition of human SF539 cells incubated for 48 hrs by sulforhodamine B assay; details: SF-539, 48 h; outline: as §2
NCI-H522 [7] = experiment: Growth inhibition of human NCI-H522 cells assessed as cell growth at 10^-6 M incubated for 48 hrs by sulforhodamine B assay; details: NCI-H522, 48 h, read-out: Activity
SK-MEL-28 = experiment: Growth inhibition of human SK-MEL-28 cells incubated for 48 hrs by sulforhodamine B assay; details: SK-MEL-28, 48 h; outline: as §2
[8] = Growth inhibition of human TK10 cells assessed as cell growth at 10^-4 M incubated for 48 hrs by sulforhodamine B assay; details: TK-10, 48 h, read-out: Activity
NCI-H522 [9] = experiment: Growth inhibition of human NCI-H522 cells incubated for 48 hrs by sulforhodamine B assay; details: NCI-H522, 48 h; outline: as §2
MDA-MB-435 = experiment: Growth inhibition of human MDA-MB-435 cells assessed as cell growth at 10 uM incubated for 48 hrs by sulforhodamine B assay; details: MDA-MB-435, 48 h, read-out: Activity
[10] = Growth inhibition of human HOP62 cells incubated for 48 hrs by sulforhodamine B assay; details: HOP-62, 48 h; outline: as §1
EKVX = experiment: Growth inhibition of human EKVX cells assessed as cell growth at 10^-7 M incubated for 48 hrs by sulforhodamine B assay; details: read-out: Activity; outline: as §1
[11] = Growth inhibition of human melanoma cells incubated for 48 hrs by sulforhodamine B assay; details: Melanoma cell; for CC50: read-out: LC50 (the source's name)
[12] = read-out: LC50 (the source's name)
[13] = read-out: pLC50 (the source's name) (converted)

c1ccc(-c2nc(Nc3ccc(-c4nc5ccccc5[nH]4)cc3)nc(N3CCOCC3)n2)cc1
growth at 0.01 µM (NCI/ADR-RES): 95% | growth at 10 µM (NCI-H23): -44% | GI50 ([1]; read-out: GI50): 394 nM | CC50 [1, 12]: 7180 nM | TGI ([1]; read-out: TGI): 1620 nM | GI50 ([1]; read-out: pGI50 (converted)): 398 nM | CC50 [1, 13]: 7240 nM | TGI ([1]; read-out: pTGI (converted)): 1620 nM | growth at 10 µM [2]: -18.6% | growth at 0.1 µM [3]: 92% | growth at 100 µM (ACHN): -70% | GI50 (KM12; read-out: GI50): 1620 nM | CC50 (KM12; [12]): 6300 nM | TGI (KM12; read-out: TGI): 3190 nM | GI50 (KM12; read-out: pGI50 (converted)): 1620 nM | CC50 (KM12; [13]): 6310 nM | TGI (KM12; read-out: pTGI (converted)): 3160 nM | growth at 100 µM (CCRF-CEM): -36% | growth at 100 µM (MDA-MB-468): -58% | growth at 10 µM [4]: -61% | growth at 0.1 µM (K562): 96% | growth at 10 µM (MDA-MB-231): -63.3% | growth at 10 µM [5]: -53% | growth at 0.01 µM (NCI-H460): 103% | GI50 ([6]; read-out: GI50): 1420 nM | CC50 [6, 12]: 6090 nM | TGI ([6]; read-out: TGI): 2940 nM | GI50 ([6]; read-out: pGI50 (converted)): 1410 nM | CC50 [6, 13]: 6030 nM | TGI ([6]; read-out: pTGI (converted)): 2950 nM | growth at 1 µM (NCI-H522 [7]): 109% | GI50 (SK-MEL-28; read-out: GI50): 1560 nM | CC50 (SK-MEL-28; [12]): 6120 nM | TGI (SK-MEL-28; read-out: TGI): 3090 nM | GI50 (SK-MEL-28; read-out: pGI50 (converted)): 1550 nM | CC50 (SK-MEL-28; [13]): 6170 nM | TGI (SK-MEL-28; read-out: pTGI (converted)): 3090 nM | growth at 100 µM [8]: -94% | GI50 (NCI-H522 [9]; read-out: GI50): 2100 nM | CC50 (NCI-H522 [9]; [12]): 7330 nM | TGI (NCI-H522 [9]; read-out: TGI): 3920 nM | GI50 (NCI-H522 [9]; read-out: pGI50 (converted)): 2090 nM | CC50 (NCI-H522 [9]; [13]): 7410 nM | TGI (NCI-H522 [9]; read-out: pTGI (converted)): 3890 nM | growth at 10 µM (MDA-MB-435): -81.1% | GI50 ([10]; read-out: GI50): 1730 nM | LC50 ([10]; read-out: LC50): 7160 nM | TGI ([10]; read-out: TGI): 3520 nM | GI50 ([10]; read-out: pGI50 (converted)): 1740 nM | LC50 ([10]; read-out: pLC50 (converted)): 7080 nM | TGI ([10]; read-out: pTGI (converted)): 3550 nM | growth at 0.1 µM (EKVX): 88% | GI50 [11]: 1560 nM | TGI [11]: 3180 nM | CC50 [11]: 6520 nM

Clc1ccc(-c2nc(Nc3ccc(-c4nc5ccccc5[nH]4)cc3)nc(N3CCOCC3)n2)cc1
growth at 0.01 µM (NCI/ADR-RES): 98% | growth at 10 µM (NCI-H23): -66% | GI50 ([1]; read-out: GI50): 177 nM | TGI ([1]; read-out: TGI): 346 nM | GI50 ([1]; read-out: pGI50 (converted)): 178 nM | TGI ([1]; read-out: pTGI (converted)): 347 nM | growth at 10 µM [2]: -81.2% | growth at 0.1 µM [3]: 95% | growth at 100 µM (ACHN): -30% | GI50 (KM12; read-out: GI50): 370 nM | CC50 (KM12; [12]): 4750 nM | TGI (KM12; read-out: TGI): 1410 nM | GI50 (KM12; read-out: pGI50 (converted)): 372 nM | CC50 (KM12; [13]): 4790 nM | TGI (KM12; read-out: pTGI (converted)): 1410 nM | growth at 100 µM (CCRF-CEM): -36% | growth at 100 µM (MDA-MB-468): -41% | growth at 10 µM [4]: -70% | growth at 0.1 µM (K562): 92% | growth at 10 µM (MDA-MB-231): -76.7% | growth at 10 µM [5]: -72% | growth at 0.01 µM (NCI-H460): 101% | GI50 ([6]; read-out: GI50): 520 nM | TGI ([6]; read-out: TGI): 1830 nM | GI50 ([6]; read-out: pGI50 (converted)): 525 nM | TGI ([6]; read-out: pTGI (converted)): 1820 nM | growth at 1 µM (NCI-H522 [7]): 77% | GI50 (SK-MEL-28; read-out: GI50): 1600 nM | TGI (SK-MEL-28; read-out: TGI): 3220 nM | GI50 (SK-MEL-28; read-out: pGI50 (converted)): 1580 nM | TGI (SK-MEL-28; read-out: pTGI (converted)): 3240 nM | growth at 100 µM [8]: -67% | GI50 (NCI-H522 [9]; read-out: GI50): 1500 nM | TGI (NCI-H522 [9]; read-out: TGI): 3190 nM | GI50 (NCI-H522 [9]; read-out: pGI50 (converted)): 1510 nM | TGI (NCI-H522 [9]; read-out: pTGI (converted)): 3160 nM | growth at 10 µM (MDA-MB-435): -86.1% | GI50 ([10]; read-out: GI50): 1400 nM | TGI ([10]; read-out: TGI): 3040 nM | GI50 ([10]; read-out: pGI50 (converted)): 1410 nM | TGI ([10]; read-out: pTGI (converted)): 3020 nM | growth at 0.1 µM (EKVX): 87% | GI50 [11]: 1070 nM | TGI [11]: 2480 nM | CC50 [11]: 5790 nM
